These results are taken from ChEMBL document CHEMBL1131461 (J Med Chem, 1998).

Structures are written as SMILES. Residue numbers refer to the chain shown, from its start.

A word on the IC50: it is the concentration that inhibits the measured activity by half. Low readings indicate greater potency, high ones weaker potency. As usually defined, the EC50 is the concentration that produces a half-maximal response. A low value points to a more potent agent.

The subject of assay [1] is Mus musculus. The assay is described as follows: Compound at an intraperitoneal dose of 10 mg/Kg was tested for salivation in mice expressed as score. It counts as functional. In short, it runs like this: (§1)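 Male Cr1:CF1RBR mice, 20–30 g, in groups of five. Compound dissolved in distilled water, given ip at 10 mg/kg. Salivation and tremor scored 30 min after dosing on a 0–2 scale (0 = no effect, 1 = moderate, 2 = marked).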

Assay [2] concerns the target T1, Muscarinic acetylcholine receptor M1 (Rattus norvegicus, UniProt P08482).
T1 sequence (P08482 whole entry): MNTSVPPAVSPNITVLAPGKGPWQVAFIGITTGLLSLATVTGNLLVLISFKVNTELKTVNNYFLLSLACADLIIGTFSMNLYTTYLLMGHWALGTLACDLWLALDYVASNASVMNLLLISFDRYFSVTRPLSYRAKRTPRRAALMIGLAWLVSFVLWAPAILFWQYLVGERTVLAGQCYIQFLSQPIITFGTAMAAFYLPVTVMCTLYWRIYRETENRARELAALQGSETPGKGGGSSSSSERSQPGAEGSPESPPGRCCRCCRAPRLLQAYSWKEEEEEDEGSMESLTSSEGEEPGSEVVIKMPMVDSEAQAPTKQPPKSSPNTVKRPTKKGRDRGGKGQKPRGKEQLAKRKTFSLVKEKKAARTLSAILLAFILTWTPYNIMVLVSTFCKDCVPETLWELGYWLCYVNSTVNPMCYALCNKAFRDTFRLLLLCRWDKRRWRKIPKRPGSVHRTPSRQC
The assay is described as follows: Binding affinity for muscarinic acetylcholine receptor M1 using [3H]pirenzepine (Pz) radioligand in rat hippocampus membranes. It counts as cell membranes.

In assay [3] the target is T1, Muscarinic acetylcholine receptor M1. The assay is described as follows: Binding affinity for muscarinic acetylcholine receptor M1 using [3H]oxotremorine-M (Oxo-M) radioligand in rat hippocampus membranes. It counts as cell membranes, Membrane.
Assay [4] deals with Mus musculus. The assay is described as follows: Intraperitoneal dose of 10 mg/Kg was tested for salivation in mice expressed as score. It counts as functional. In short, it runs like this:
as §1

The target of assay [5] is T2, Muscarinic acetylcholine receptor M1 (Homo sapiens, UniProt P11229).
T2 sequence (P11229 whole entry): T1 sequence (P08482 whole entry) with V5A, S254T, S309P, K320R, G337A, V413I
Description: Effective concentration required for stimulation of phosphoinositol (PI) hydrolysis in the A9 L cell line transfected with the Muscarinic acetylcholine receptor M1. It counts as functional, cell-based, A9L.

Assay [6] concerns Mus musculus. Description: Compound at an intraperitoneal dose of 10 mg/Kg was tested for salivation in mice expressed as score; 1=Moderate salivation or tremor. It counts as functional. In short, it runs like this: as §1
Assay [7] concerns Mus musculus. Description: Compound at an intraperitoneal dose of 10 mg/Kg was tested for salivation in mice expressed as score; 2=Marked salivation or tremor. It counts as functional. The method in brief:
as §1

`CSc1nsnc1OC1CN2CCC1CC2` (configuration not stated) displayed a Score in assay [1] of 0.4. Besides, the IC50 in assay [2] stood at 42.5 nM; in assay [3], 17.5 nM.

`CCCOc1nsnc1OC1CN2CCC1CC2` (configuration not stated): the Score in assay [4] is listed as 0. Also, the IC50 worked out at 44.5 nM in assay [2] and 12.5 nM in assay [3].

Turning to `CCCCCCSc1nsnc1OC1CN2CCC1CC2` (configuration not stated), the IC50 in assay [2] was found to be 28.4 nM; in assay [3] it was 7.6 nM. The EC50 in assay [5] was 225 nM. The same compound registered a Score in assay [6] of 1.

The compound `CCCCCCOc1nsnc1OC1CN2CCC1CC2` (configuration not stated) had a Score in assay [1] of 0.2. Further, the IC50 in assay [2] was 42 nM; in assay [3], 11.7 nM. A half-maximal response in assay [5] (EC50) required 259 nM.

In assay [4], `c1nsnc1OC1CN2CCC1CC2` (configuration not stated) yielded a Score of 0. Further, the IC50 in assay [2] was 833 nM; in assay [3], 537 nM.

`Clc1nsnc1OC1CN2CCC1CC2` (configuration not stated): in assay [4], the Score was 0. Also, the IC50 was determined as 63.5 nM in assay [2] and 98.5 nM in assay [3].

As to `CCCCOc1nsnc1OCC[N+](C)(C)C`, the Score in assay [4] was found to be 0. Moreover, the 50% inhibitory concentration (IC50) amounted to 41 nM in assay [2] and 36 nM in assay [3].

As for `CCSCc1nsnc1OC1CN2CCC1CC2` (configuration not stated), the Score in assay [4] is listed as 0. The IC50 was 79 nM in assay [2] and 66.5 nM in assay [3].

As to `CCCCOc1nsnc1OC1CCNC1` (configuration not stated), the Score in assay [4] came out at 0. Moreover, the values for the IC50 in assay [2] and in assay [3] were 361 nM and 158 nM, respectively. Also, in assay [5], it took 4870 nM to reach a half-maximal effect (EC50).

In assay [4], `CCCCOc1nsnc1OCCN(C)C` gave a Score of 0. Moreover, the IC50 in assay [2] worked out at 68.5 nM; in assay [3], 67.5 nM.

For the compound `CCSc1nsnc1OC1CN2CCC1CC2` (configuration not stated), the Score in assay [4] is reported as 0. In addition, the IC50 was found to be 20 nM in assay [2] and 6.5 nM in assay [3].

Take `CSCCc1nsnc1OC1CN2CCC1CC2` (configuration not stated): the Score in assay [4] is reported as 0. The IC50 in assay [2] was 66 nM; in assay [3], 58.7 nM.

In assay [4], `CCCCCOc1nsnc1OC1CN2CCC1CC2` (configuration not stated) came in with a Score of 0. Also, the IC50 in assay [2] came out at 47.7 nM; in assay [3], 12.7 nM. For the same compound, a half-maximal response in assay [5] (EC50) required 165 nM.

Compound `CCCCOc1nsnc1OC1CCN(C)C1` (configuration not stated) registered a Score in assay [4] of 0. The half-inhibitory concentration (IC50) in assay [2] amounted to 44 nM; in assay [3], 42 nM.

On to `CCCSc1nsnc1OC1CN2CCC1CC2` (configuration not stated), for which, in assay [1], the Score came to 0.8. For the same compound, the IC50 in assay [2] was determined as 21 nM; in assay [3], 2.9 nM. The compound further registered an EC50 in assay [5] of 431 nM.

`CCOc1nsnc1OC1CN2CCC1CC2` (configuration not stated) returned a Score in assay [4] of 0. Also, the IC50 in assay [2] is 65.5 nM; in assay [3] it was 20 nM.

In assay [4], `CCCCOc1nsnc1OC1CNC1` gave a Score of 0. Also, in assay [5], it took 6200 nM to reach a half-maximal effect (EC50). The same compound displayed an IC50 in assay [3] of 105 nM.

Regarding `CCCCOc1nccnc1OC1CN2CCC1CC2` (configuration not stated), in assay [4], the Score amounted to 0. Moreover, the results for the IC50 in assay [2] and in assay [3] were 22.3 nM and 38.2 nM, respectively.

In assay [4], `CCCCOc1nonc1OC1CN2CCC1CC2` (configuration not stated) gave a Score of 0. The 50% inhibitory concentration (IC50) in assay [2] was 91 nM; in assay [3], 252 nM.

`CCCCOc1nsnc1OC1CN2CCC1CC2` (configuration not stated) registered a Score in assay [1] of 0.4. For the same compound, the results for the half-inhibitory concentration (IC50) in assay [2] and in assay [3] were 42.3 nM and 10.7 nM, respectively. The EC50 in assay [5] worked out at 102 nM.

In turn, `CCCSc1nsnc1OC12CCCN(CC1)C2` (configuration not stated) came in with a Score in assay [4] of 0. Besides, the IC50 in assay [2] was determined as 6.8 nM; in assay [3], 5.2 nM.

For the compound `COc1nsnc1OC1CN2CCC1CC2` (configuration not stated), the Score in assay [4] amounted to 0. Further, the IC50 turned out to be 155 nM in assay [2] and 201 nM in assay [3].

Turning to `CCCCSc1nsnc1OC1CN2CCC1CC2` (configuration not stated), the IC50 in assay [2] was 5 nM; in assay [3], 2.5 nM. The EC50 in assay [5] was 22.3 nM. For the same compound, in assay [6], the Score came to 1.

`CCCCCSc1nsnc1OC1CN2CCC1CC2` (stereo in doubt; 18e) came in with a Score in assay [1] of 0.6. Also, the IC50 in assay [2] stood at 9 nM; in assay [3], 4.4 nM. Besides, the response in assay [5] was half-maximal at 433 nM (EC50).

In assay [4], `CCCCCSc1nsnc1OC1CN2CCC1CC2` (stereo in doubt; 18f) returned a Score of 0. Moreover, the results for the IC50 in assay [2] and in assay [3] were 3.7 nM and 6.4 nM, respectively.

Compound `CCCCCSc1nsnc1OC1CN2CCC1CC2` (stereo in doubt; 18g) returned a Score in assay [1] of 1.2. The IC50 in assay [2] came to 2.7 nM; in assay [3], 1.4 nM. Moreover, the midpoint of the response in assay [5], the EC50, lay at 136 nM.

For `CCCSc1nsnc1OC1CN2CCC1C2` (stereo in doubt; 26), the Score in assay [7] was determined as 2. For the same compound, the results for the IC50 in assay [2] and in assay [3] were 4.4 nM and 0.76 nM, respectively. Further, in assay [5], a half-maximal effect (EC50) was put at 1.9 nM.

In assay [1], `CCCSc1nsnc1O[C@@H]1CC2CCN(C2)C1` (stereo in doubt; 27) registered a Score of 0.2. Further, the IC50 in assay [2] was 7 nM; in assay [3], 2.8 nM.

For the compound `CCCSc1nsnc1OC1CN2CCCC1C2` (stereo in doubt; 28), the Score in assay [7] is reported as 2. Further, the IC50 worked out at 0.55 nM in assay [2] and 0.38 nM in assay [3]. This compound yielded an EC50 in assay [5] of 1 nM.

Compound `CCCSc1nsnc1OC1CN2CCC1C2` (stereo in doubt; 32) showed a Score in assay [1] of 1.8. Besides, the IC50 in assay [2] is 66.7 nM; in assay [3], 5.5 nM. The same compound showed an EC50 in assay [5] of 162 nM.

`CCCSc1nsnc1O[C@@H]1CC2CCN(C2)C1` (stereo in doubt; 33) displayed a Score in assay [4] of 0. The half-inhibitory concentration (IC50) in assay [2] was determined as 20 nM; in assay [3], 15 nM.

In assay [4], `CCCSc1nsnc1OC1CN2CCCC1C2` (stereo in doubt; 34) returned a Score of 0. For the same compound, the IC50 in assay [2] was determined as 33 nM; in assay [3], 179 nM.

Compound `CCCSc1nsnc1C1CN2CCC1C2` (stereo in doubt; 40) displayed an IC50 in assay [3] of 5.8 nM.

Take `CCCSc1nsnc1C1CN2CCC1C2` (stereo in doubt; 41): in assay [3], the IC50 came to 0.6 nM.

The compound `CC(=O)OC1CN2CCC1CC2` (configuration not stated) [ACECLIDINE] had a Score in assay [7] of 2.

Regarding `CCCCCCOc1nsnc1C1=CCCN(C)C1` [XANOMELINE], in assay [4], the Score is reported as 0.
